Assay [1] addresses Ribosomal protein S6 kinase alpha-1 (Homo sapiens, UniProt Q15418). Put plainly: Inhibition of RSK1 domain 2 K2 site in human HeLa cells lysate at 2 uM pre incubated for 15 mins followed by ADP acyl phosphate probe addition and measured after 10 mins by LC-MS/MS analysis relative to control. The assay is classed as subcellular. Particulars: time 25.0 min.
Assay [2] addresses Serine/threonine-protein kinase/endoribonuclease IRE1 (Homo sapiens, UniProt O75460). Put plainly: Inhibition of IRE1 in human HeLa cells lysate at 2 uM pre incubated for 15 mins followed by ADP acyl phosphate probe addition and measured after 10 mins by LC-MS/MS analysis relative to control. The format is subcellular. Particulars: time 25.0 min.
The target in a further assay is Ephrin type-B receptor 4 (Homo sapiens, UniProt P54760). Put plainly: Inhibition of EphB4 in human HeLa cells lysate pre incubated for 15 mins followed by ADP acyl phosphate probe addition and measured after 10 mins by LC-MS/MS analysis. The format is subcellular.
Assay [3] concerns the target Cyclin-dependent kinase 8/19 (Homo sapiens, UniProt P49336+Q9BWU1). Put plainly: Inhibition of CDK8/CDK11 in human HeLa cells lysate pre incubated for 15 mins followed by ATP acyl phosphate probe addition and measured after 10 mins by LC-MS/MS analysis. The assay is classed as subcellular. The method in brief: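 KiNativ profiling in HeLa lysate (5 mg/mL total protein). Lysate incubated 15 min with inhibitor at 50, 10, 2, 0.8 or 0 μM. ATP or ADP acylphosphate probe then added (5 μM final) and reacted 10 min. Reaction stopped with urea and analysed by targeted MS, using up to four fragment ions per kinase peptide-probe conjugate. % inhibition taken against untreated lysate. Run in duplicate.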

For assay [4], the target named is T1, Serine/threonine-protein kinase Chk1 (Homo sapiens) (UniProt O14757).
T1 sequence (whole entry): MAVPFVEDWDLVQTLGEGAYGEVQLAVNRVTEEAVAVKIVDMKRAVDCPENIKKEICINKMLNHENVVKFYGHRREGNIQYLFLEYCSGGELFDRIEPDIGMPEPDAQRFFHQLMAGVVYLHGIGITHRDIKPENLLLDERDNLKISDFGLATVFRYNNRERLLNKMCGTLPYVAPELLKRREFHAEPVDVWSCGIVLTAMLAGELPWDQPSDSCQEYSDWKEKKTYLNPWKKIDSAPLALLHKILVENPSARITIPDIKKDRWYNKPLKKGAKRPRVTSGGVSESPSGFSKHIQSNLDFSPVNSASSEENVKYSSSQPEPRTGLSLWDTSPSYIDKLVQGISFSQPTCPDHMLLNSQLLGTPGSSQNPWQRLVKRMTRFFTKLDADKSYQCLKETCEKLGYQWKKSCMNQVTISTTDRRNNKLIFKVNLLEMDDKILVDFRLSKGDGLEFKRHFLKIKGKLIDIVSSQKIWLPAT
Put plainly: Inhibition of CHK1 in human HeLa cells lysate at 10 uM pre incubated for 15 mins followed by ATP acyl phosphate probe addition and measured after 10 mins by LC-MS/MS analysis relative to control. The assay is classed as subcellular. The note with it: time 25.0 min.

Assay [5] addresses Serine/threonine-protein kinase PLK1 (Homo sapiens, UniProt P53350). Put plainly: Inhibition of PLK1 in human HeLa cells lysate at 50 uM pre incubated for 15 mins followed by ATP acyl phosphate probe addition and measured after 10 mins by LC-MS/MS analysis relative to control. Particulars: time 25.0 min. The format is subcellular.
Assay [6] is described as follows: Inhibition of PCTAIRE2/ICK in human HeLa cells lysate at 50 uM pre incubated for 15 mins followed by ADP acyl phosphate probe addition and measured after 10 mins by LC-MS/MS analysis relative to control. Particulars: 25 min, condition cancer.
Assay [7] addresses Serine/threonine-protein kinase MARK1 (Homo sapiens, UniProt Q9P0L2). Put plainly: Inhibition of MARK1 in human HeLa cells lysate pre incubated for 15 mins followed by ADP acyl phosphate probe addition and measured after 10 mins by LC-MS/MS analysis. The assay is classed as subcellular.
Assay [8] addresses Serine/threonine-protein kinase Nek7 (Homo sapiens, UniProt Q8TDX7). Put plainly: Inhibition of NEK7 in human HeLa cells lysate at 2 uM pre incubated for 15 mins followed by ADP acyl phosphate probe addition and measured after 10 mins by LC-MS/MS analysis relative to control. The format is subcellular. The note with it: time 25.0 min.
In assay [9] the target is T2, Interleukin-1 receptor-associated kinase 4 (Homo sapiens) (UniProt Q9NWZ3).
T2 sequence (whole entry): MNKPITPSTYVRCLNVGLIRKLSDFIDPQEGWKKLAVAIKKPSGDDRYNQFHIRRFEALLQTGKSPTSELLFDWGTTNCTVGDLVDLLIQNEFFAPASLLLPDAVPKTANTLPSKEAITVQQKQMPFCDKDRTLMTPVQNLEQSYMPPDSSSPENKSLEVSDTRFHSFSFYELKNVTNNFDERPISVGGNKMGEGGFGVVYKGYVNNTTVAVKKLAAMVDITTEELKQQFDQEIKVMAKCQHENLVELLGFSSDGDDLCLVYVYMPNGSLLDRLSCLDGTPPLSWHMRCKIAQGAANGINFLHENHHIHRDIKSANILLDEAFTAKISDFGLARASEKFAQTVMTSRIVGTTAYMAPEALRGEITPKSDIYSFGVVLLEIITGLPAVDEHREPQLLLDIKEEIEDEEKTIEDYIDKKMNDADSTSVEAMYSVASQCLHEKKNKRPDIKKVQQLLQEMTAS
The assay is described as follows: Inhibition of IRAK4 in human HeLa cells lysate at 50 uM pre incubated for 15 mins followed by ADP acyl phosphate probe addition and measured after 10 mins by LC-MS/MS analysis relative to control. The assay is classed as subcellular. Particulars: time 25.0 min.

A further assay concerns Lewis lung carcinoma. The assay is described as follows: Antitumor activity against mouse LL2 cells allografted in C57Bl/6 mouse assessed as reduction tumor growth at 50 mg/kg, ip administered for 17 days. The note with it: time 17.0 day. The format is functional, organism-based. An outline of the steps:
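LL/2 cells (1×10^6, in DMEM) were injected s.c. into the right flank of 6-week-old C57Bl/6 mice on day 0. Dosing was 50 mg/kg i.p. twice daily, starting on day 1, 7 or 10 and continuing to day 17; controls received carrier. 6 mice per treated group. Tumors were measured every 2–3 days.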

Assay [10] in a line: Inhibition of SRC/FYN/YES in human HeLa cells lysate pre incubated for 15 mins followed by ATP acyl phosphate probe addition and measured after 10 mins by LC-MS/MS analysis. The assay is classed as subcellular.
The nature of assay [11]: Inhibition of KHS1/2 in human HeLa cells lysate pre incubated for 15 mins followed by ATP acyl phosphate probe addition and measured after 10 mins by LC-MS/MS analysis. The format is subcellular.

The source made the active and inactive calls. No cut-off for these calls is given here.

Serine/threonine-protein kinase/endoribonuclease IRE1, sequence (O75460 19-977 limits assumed): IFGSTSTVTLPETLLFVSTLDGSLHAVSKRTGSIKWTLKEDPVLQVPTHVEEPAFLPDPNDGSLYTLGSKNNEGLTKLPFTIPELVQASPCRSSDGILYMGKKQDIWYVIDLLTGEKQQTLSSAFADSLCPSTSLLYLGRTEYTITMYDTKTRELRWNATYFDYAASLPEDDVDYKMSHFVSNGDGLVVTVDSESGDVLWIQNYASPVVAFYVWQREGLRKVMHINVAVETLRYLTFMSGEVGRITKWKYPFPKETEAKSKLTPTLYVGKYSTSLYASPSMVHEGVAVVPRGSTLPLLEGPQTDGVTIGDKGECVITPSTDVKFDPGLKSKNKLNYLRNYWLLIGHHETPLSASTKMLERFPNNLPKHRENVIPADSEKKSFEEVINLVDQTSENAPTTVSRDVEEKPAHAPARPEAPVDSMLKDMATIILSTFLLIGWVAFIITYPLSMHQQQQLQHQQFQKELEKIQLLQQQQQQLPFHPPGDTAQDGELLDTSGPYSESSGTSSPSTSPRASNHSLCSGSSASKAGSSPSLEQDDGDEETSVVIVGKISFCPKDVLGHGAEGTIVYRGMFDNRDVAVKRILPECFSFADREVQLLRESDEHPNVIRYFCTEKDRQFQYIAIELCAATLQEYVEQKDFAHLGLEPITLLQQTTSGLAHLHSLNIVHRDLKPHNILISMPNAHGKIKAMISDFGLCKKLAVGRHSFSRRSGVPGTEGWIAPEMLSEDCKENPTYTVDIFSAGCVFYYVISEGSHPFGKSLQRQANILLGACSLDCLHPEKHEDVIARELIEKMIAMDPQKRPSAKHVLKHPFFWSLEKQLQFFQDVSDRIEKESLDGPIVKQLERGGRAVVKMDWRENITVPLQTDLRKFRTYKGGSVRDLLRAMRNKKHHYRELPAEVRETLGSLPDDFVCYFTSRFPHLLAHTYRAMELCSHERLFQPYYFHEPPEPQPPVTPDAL
Serine/threonine-protein kinase MARK1, sequence (Q9P0L2 whole entry): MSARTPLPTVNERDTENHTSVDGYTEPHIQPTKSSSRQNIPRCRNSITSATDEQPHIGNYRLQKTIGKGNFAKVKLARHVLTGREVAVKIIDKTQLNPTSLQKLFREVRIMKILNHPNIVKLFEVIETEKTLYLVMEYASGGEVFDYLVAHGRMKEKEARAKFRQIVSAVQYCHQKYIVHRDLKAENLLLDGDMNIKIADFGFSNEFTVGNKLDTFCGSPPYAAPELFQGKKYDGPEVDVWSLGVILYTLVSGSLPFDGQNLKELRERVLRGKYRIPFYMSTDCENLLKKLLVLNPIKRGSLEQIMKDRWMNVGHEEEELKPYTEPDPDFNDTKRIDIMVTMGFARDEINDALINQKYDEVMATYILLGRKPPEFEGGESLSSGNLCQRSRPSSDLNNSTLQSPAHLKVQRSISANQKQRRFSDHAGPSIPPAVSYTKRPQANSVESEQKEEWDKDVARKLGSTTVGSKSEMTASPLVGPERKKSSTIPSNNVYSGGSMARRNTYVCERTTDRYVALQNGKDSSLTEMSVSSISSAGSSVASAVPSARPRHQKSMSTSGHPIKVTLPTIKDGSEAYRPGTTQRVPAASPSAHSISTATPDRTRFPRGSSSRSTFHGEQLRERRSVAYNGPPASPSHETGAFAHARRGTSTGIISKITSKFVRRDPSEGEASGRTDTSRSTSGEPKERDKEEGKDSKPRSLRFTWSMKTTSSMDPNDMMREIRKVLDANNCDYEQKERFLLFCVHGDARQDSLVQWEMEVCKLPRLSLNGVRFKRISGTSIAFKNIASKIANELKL
Ribosomal protein S6 kinase alpha-1, sequence (Q15418 whole entry, the tested form may be a part): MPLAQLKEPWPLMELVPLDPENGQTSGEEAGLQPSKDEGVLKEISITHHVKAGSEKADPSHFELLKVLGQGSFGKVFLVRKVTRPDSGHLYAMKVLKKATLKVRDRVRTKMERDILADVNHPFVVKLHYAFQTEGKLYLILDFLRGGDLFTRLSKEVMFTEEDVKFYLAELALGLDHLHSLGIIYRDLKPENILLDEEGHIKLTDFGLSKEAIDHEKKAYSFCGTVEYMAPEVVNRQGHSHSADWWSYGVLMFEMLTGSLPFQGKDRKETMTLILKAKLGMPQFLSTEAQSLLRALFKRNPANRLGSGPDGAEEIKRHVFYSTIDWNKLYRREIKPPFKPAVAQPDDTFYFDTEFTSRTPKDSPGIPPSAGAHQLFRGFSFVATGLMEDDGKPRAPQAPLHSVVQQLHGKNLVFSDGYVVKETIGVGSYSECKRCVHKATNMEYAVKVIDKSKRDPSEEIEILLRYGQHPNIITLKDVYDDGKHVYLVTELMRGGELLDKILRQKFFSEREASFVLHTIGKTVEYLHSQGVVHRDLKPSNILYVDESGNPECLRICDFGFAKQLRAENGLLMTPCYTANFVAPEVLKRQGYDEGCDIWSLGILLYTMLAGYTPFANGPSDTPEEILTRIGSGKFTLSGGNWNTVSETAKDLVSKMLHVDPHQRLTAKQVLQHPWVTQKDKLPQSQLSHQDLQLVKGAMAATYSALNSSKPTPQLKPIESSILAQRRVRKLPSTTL
Serine/threonine-protein kinase Nek7, sequence (Q8TDX7 whole entry, looked up): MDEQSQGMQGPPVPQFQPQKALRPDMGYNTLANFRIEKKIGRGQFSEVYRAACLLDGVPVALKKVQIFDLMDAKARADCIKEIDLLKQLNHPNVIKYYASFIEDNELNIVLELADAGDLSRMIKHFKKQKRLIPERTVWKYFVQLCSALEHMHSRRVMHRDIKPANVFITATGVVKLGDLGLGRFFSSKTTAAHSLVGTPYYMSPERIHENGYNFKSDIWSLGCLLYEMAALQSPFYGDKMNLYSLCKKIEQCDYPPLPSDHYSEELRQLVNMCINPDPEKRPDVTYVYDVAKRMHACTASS
Ephrin type-B receptor 4, sequence (P54760 whole entry, the tested form may be a part): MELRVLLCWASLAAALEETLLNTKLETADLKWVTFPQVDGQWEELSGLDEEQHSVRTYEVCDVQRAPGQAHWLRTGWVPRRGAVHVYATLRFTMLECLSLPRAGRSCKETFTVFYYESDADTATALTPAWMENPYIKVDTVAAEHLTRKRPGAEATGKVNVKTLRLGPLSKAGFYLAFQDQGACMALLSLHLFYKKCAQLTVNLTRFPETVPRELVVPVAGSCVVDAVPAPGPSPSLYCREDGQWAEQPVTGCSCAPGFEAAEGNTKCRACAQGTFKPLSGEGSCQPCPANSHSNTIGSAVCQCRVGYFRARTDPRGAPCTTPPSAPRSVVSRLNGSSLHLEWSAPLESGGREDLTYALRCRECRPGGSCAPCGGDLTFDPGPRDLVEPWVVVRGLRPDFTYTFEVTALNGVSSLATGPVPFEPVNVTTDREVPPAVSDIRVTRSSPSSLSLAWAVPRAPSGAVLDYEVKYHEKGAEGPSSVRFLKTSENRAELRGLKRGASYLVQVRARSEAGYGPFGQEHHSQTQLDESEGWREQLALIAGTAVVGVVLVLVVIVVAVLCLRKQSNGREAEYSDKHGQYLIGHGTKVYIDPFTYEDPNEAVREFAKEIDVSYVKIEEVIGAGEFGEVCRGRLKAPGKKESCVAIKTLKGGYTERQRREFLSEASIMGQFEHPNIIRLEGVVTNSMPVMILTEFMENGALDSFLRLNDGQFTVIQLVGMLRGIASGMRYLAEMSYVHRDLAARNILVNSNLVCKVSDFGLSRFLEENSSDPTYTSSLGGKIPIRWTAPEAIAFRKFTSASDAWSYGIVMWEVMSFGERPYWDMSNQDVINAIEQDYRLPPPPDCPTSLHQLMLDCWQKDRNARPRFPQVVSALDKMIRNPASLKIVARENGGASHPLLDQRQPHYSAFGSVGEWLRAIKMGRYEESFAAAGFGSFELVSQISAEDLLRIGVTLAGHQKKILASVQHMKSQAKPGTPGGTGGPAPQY
Serine/threonine-protein kinase PLK1, sequence (P53350 whole entry): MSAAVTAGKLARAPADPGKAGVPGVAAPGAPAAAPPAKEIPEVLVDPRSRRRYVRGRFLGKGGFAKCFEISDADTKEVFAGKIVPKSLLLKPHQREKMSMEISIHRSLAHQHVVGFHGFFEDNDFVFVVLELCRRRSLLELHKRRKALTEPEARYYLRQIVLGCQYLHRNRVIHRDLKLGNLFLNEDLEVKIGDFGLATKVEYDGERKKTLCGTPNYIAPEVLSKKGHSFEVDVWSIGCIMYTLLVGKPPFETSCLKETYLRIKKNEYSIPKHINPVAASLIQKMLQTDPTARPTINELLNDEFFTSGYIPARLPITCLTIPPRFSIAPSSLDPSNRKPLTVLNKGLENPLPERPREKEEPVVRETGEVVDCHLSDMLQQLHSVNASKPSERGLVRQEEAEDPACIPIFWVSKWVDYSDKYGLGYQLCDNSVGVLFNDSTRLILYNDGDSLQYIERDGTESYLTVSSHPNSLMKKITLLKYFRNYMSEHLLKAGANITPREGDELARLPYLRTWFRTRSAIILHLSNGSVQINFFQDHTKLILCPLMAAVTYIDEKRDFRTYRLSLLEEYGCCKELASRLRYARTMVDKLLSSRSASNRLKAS

In the case of `CCOc1cc(N2CCC(O)CC2)ccc1Nc1ncc2c(n1)N(C)c1ccccc1C(=O)N2C`, the inhibition is -6.4% in assay [1]; 16.5% in [2]; -9.9% in [4]; -6.5% in assay [5]; 14.2% in assay [8]; -0.4% in [9]. The IC50 (on Ephrin type-B receptor 4; in assay [3]; in [7]; in assay [10]; in assay [11]) was above 50 µM in each case. For the same molecule, the inhibition at 50 µM in assay [6] was determined as 4.1%. The outcome with Lewis lung carcinoma was Active.

In general, inhibition refers to the relative decrease from the control value, in per cent. Broadly, the IC50 is the concentration that gives 50% inhibition. A lower IC50 goes with higher potency.

For the origin of these results see ChEMBL document CHEMBL5661979, “Pharmacological inhibition of BMK1 suppresses tumor growth through promyelocytic leukemia protein” (Cancer Cell, 2010).
